These results are taken from ChEMBL document CHEMBL4130594 (ACS Med Chem Lett, 2017).

Data set [1] is described as follows: Drug uptake in human PC3 cells at 100000 cpm preincubated for 2 hrs measured up to 8 hrs under hypoxic condition by gamma counting analysis. It is filed as ADME, cell-based. The conditions noted are these: pc-3, 8 h.
Data set [2] is described as follows: Drug uptake in human DU145 cells at 100000 cpm preincubated for 2 hrs measured up to 8 hrs under normoxic condition by gamma counting analysis. Type of data set: ADME, cell-based. To be noted: du-145, 8 h.
The nature of data set [3]: Drug uptake in human PC3 cells at 100000 cpm preincubated for 2 hrs measured up to 8 hrs under normoxic condition by gamma counting analysis. To be noted: pc-3, 8 h. It is filed as ADME, cell-based.
A short description of data set [4]: 1-octanol/phosphate buffered saline distribution coefficient, log D of the compound at 400000 cpm at pH 7.4 by gamma counting method. It is filed as physicochemical.
Data set [5] in a line: Drug uptake in human DU145 cells at 100000 cpm preincubated for 2 hrs measured up to 8 hrs under hypoxic condition by gamma counting analysis. It is filed as ADME, cell-based. The conditions noted are these: du-145, 8 h.
Data set [6] has as its system PC-3. Kind of data set: Selectivity index, ratio of IC50 for human PC3 cells under normoxic condition to IC50 for human PC3 cells under hypoxic condition. Type of data set: functional. In short, it runs like this: (§1)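 Hypoxia cytotoxicity ratio = IC50(air)/IC50(N2), from IC50 values after 2 h exposure of DU145 or PC-3 cells. Based on two or more independent experiments in quintuplicate.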

The subject of data set [7] is DU-145. Kind of data set: Selectivity index, ratio of IC50 for human DU145 cells under normoxic condition to IC50 for human DU145 cells under hypoxic condition. Type of data set: functional. In short, it runs like this: as §1
The test system of data set [8] is PC-3. Kind of data set: Cytotoxicity against human PC3 cells incubated for 2 hrs under hypoxic condition measured after 72 hrs by Alamar blue assay. It is filed as functional, cell-based. In short, it runs like this: (§2)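 DU145 and PC-3 cells exposed 2 h under hypoxia (N2) or normoxia (air). IC50 determined. Mean ± SEM of two or more independent experiments, each in quintuplicate.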
(The colour change of resazurin is a common sign of viable cells or microbes.)

Data set [9] deals with DU-145. Put plainly: Cytotoxicity against human DU145 cells incubated for 2 hrs under hypoxic condition measured after 72 hrs by Alamar blue assay. It is filed as functional, cell-based. In short, it runs like this: as §2
Data set [10] concerns PC-3. Put plainly: Cytotoxicity against human PC3 cells incubated for 2 hrs under normoxic condition measured after 72 hrs by Alamar blue assay. It is filed as functional, cell-based. In short, it runs like this: as §2
Data set [11] relates to DU-145. Kind of data set: Cytotoxicity against human DU145 cells incubated for 2 hrs under normoxic condition measured after 72 hrs by Alamar blue assay. It is filed as functional, cell-based. The method in brief: as §2

Broadly, the logD is lipophilicity at a set pH, counting ionised and neutral species. Take `Cn1c(COP(=O)(N(CCBr)Cc2cn(Cc3ccccc3)nn2)N(CCBr)Cc2nnn(Cc3ccccc3)c2[125I])cnc1[N+](=O)[O-]` (stereo unspecified): the Drug uptake in data set [1] is given as 4%; in data set [2], 2%; in data set [3], 2%; in data set [5], 4%. In data set [4], this compound displayed a logD of 0.55.
The term IC50 denotes the concentration at which inhibition is half-maximal. Read a high IC50 as lower potency. Regarding `Cn1c(COP(=O)(NCCBr)NCCBr)cnc1[N+](=O)[O-]` [EVOFOSFAMIDE], the “Ratio IC50” value in data set [6] is recorded as 106; in data set [7] it was 203. Further, the concentration for half-maximal inhibition (IC50) was found to be 6.49 µM in data set [8], 4.14 µM in data set [9], 687 µM in data set [10] and 842 µM in data set [11].
